Experimental data reported in PubChem BioAssay.
Activity calls are given as the source filed them.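 Rule for the calls, unless noted: active = current rise at least 3 SD above the untreated control mean in each of two repeat wells; inactive = the rest.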

How the values were obtained:
[1] = nonspecific flux increase, KCNQ1-free cells – parental CHO cells, counter-screen for KCNQ1 potentiator project (AID 493006;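 active = duplicate-averaged activation above buffer control mean plus 5 SD of those controls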); details: parental CHO-K1 cells, FluxOR thallium flux, at 10 µM; hits give high values
In short: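 Assay system: Untransfected host CHO-K1 cells with FluxOR thallium dye | Probe or stimulus: Potassium/thallium depolarization pulse | Schedule: Overnight 37 °C plating, 90 min RT dye, 20 min compound | Detection: Kinetic thallium-flux fluorescence | Read-out: Max-minus-min fluorescence over baseline, percent of buffer-to-R-L3 span | Benchmarks: Low control buffer, high control R-L3 activator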

[2] = target: Potassium voltage-gated channel subfamily KQT member 1 (Homo sapiens) (UniProt P51787); test: enhancement of KCNQ1 channel thallium flux – FluxOR thallium flux, CHO cells, duplicates, confirmation (AID 493007;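 active = potentiation averaged over duplicate wells exceeding buffer-only control mean by more than 3 SD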;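 for outcome: cells depolarized by a potassium plus thallium sulfate stimulus after compound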); details: KCNQ1 cell line, FluxOR thallium flux fluorescence, at 10 µM; hits give high values, % of reference activator effect, buffer zero
Chain of Potassium voltage-gated channel subfamily KQT member 1 (Homo sapiens) (P51787 whole entry, looked up): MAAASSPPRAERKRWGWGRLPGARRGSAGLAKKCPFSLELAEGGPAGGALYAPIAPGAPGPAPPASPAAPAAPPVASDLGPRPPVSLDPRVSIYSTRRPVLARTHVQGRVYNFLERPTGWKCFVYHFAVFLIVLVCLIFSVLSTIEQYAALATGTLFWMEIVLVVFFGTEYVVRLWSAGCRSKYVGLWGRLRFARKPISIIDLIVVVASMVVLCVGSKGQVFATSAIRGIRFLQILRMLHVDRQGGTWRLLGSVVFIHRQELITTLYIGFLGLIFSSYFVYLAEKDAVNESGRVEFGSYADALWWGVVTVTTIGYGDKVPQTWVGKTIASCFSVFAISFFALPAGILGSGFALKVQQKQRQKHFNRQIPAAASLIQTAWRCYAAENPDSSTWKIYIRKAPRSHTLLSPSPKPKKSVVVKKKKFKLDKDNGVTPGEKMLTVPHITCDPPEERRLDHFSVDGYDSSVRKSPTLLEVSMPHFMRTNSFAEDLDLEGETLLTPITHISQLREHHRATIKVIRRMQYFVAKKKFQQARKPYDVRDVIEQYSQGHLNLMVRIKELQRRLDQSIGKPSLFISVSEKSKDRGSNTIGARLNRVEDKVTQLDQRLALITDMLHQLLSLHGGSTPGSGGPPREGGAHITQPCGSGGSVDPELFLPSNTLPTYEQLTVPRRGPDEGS
In short: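 Material: KCNQ1-expressing CHO cell line; Incubation: FluxOR dye loading 90 min, compound exposure 20 min, room temperature; Detection: FluxOR Tl+ flux fluorescence, 10 s baseline plus 110 s recording; Read-out: percent activation between buffer and R-L3 responses; Control set: buffer-only wells as 0% and R-L3 activator as 100%; Replication: duplicate wells per compound.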

[3] = target: Potassium voltage-gated channel subfamily KQT member 2 (Rattus norvegicus) (UniProt O88943); test: KCNQ2 thallium flux enhancement – KCNQ2-CHO-K1 cells, selectivity assay for KCNQ1 potentiator project (AID 493009;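 active = mean duplicate potentiation above the buffer control mean plus 5 SD of buffer wells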;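 note: assay conditions were tuned for KCNQ1 rather than KCNQ2 modulators; signal is max minus min fluorescence divided by baseline after thallium stimulus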); details: FluxOR thallium flux fluorescence, at 10 µM; hits give high values, scaled: buffer 0, activator control 100
Chain of Potassium voltage-gated channel subfamily KQT member 2 (Rattus norvegicus) (O88943 whole entry, looked up): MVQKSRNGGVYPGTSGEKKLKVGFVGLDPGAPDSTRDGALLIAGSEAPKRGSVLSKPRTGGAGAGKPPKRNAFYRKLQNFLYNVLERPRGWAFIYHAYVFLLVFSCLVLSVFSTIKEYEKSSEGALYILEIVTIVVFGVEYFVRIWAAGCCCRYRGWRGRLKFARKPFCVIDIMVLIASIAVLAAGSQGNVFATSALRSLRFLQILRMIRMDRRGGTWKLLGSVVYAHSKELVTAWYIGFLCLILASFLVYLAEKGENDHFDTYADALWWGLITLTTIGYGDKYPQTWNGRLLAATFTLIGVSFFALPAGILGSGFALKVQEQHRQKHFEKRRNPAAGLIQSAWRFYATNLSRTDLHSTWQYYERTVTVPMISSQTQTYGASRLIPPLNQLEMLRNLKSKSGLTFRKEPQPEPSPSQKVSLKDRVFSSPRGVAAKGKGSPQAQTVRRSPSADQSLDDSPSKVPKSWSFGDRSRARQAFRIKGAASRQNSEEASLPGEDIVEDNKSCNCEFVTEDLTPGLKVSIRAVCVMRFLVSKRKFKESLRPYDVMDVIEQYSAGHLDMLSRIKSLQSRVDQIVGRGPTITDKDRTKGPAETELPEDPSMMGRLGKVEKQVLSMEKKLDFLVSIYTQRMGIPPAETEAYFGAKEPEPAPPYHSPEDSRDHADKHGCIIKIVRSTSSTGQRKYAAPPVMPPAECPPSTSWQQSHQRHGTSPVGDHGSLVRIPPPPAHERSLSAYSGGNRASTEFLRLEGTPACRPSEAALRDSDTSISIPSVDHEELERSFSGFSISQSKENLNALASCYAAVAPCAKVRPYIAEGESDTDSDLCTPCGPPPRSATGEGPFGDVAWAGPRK

[4] = target: Potassium voltage-gated channel subfamily KQT member 1 (Homo sapiens) (UniProt P51787); test: KCNQ1 activators by electrophysiology – IonWorks patch clamp, KCNQ1-CHO cells, orthogonal assay for KCNQ1 potentiator project, confirmation (AID 493184); details: automated patch clamp current, at 10 µM; hits give high values;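 for current potentiation: percent change of the same well's current before compound addition so 0% = no change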
In short: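 assay system = KCNQ1-expressing CHO cells | medium = external bath solution at pH 7.4 | probe or stimulus = 2,000 ms depolarization, -90 to +40 mV | compound dosing = 10 µM final, single point | measured by = automated voltage clamp, amphotericin B perforated patch | measure = percent current increase versus pre-compound level | replication = duplicates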

Row | SMILES | outcome [1] | outcome [2] | outcome [3] | outcome [4] | activation [1] | potentiation [2] | potentiation [3] | current potentiation [4]
1 | C#CC1(NC(=O)NCCCC)CCCCC1 | inactive | inactive | inactive | inactive |  |  |  | 
2 | OCCCCNCc1ccc(OCc2ccc(Cl)cc2)cc1 |  |  |  | inactive | 220% (active) | 292% (active) | 332% (active) | 
3 | COc1ccc(-n2nnnc2-c2ccccc2)cc1 | inactive | inactive | inactive | inactive |  |  |  | 
4 | COc1ccc(-n2nc(C(=O)NCC(=O)N3CCC(C(N)=O)CC3)c3ccccc3c2=O)cc1 | inactive | inactive | inactive | inactive |  |  |  | 
5 | O=c1c2cc(Cl)ccc2nc(-c2ccccc2)n1O |  |  |  | inactive | 298% (active) | 82.5% (active) | 269% (active) | 
6 | C/C(CCc1oc2c(Br)cc(Br)cc2c1-c1ccc(C)o1)=N\O | inactive | inactive | inactive | inactive |  |  |  | 
7 | CCCCN(CCCC)c1ccc(C(=O)c2ccccc2C(=O)O)c(O)c1 |  |  |  |  | 212% (active) | 51.5% (active) | 182% (active) | 15.1% (active)
8 | O=c1[nH]cc(N=Cc2cc(Cl)cc(Cl)c2O)c(=O)[nH]1 |  | inactive | inactive | inactive | 188% (active) |  |  | 
9 | COc1ccc(N=Nc2ccc(O)c3ncccc23)cc1 |  |  |  | inactive | 176% (active) | 90% (active) | 249% (active) | 
10 | CCCCN1C=CC(=C2C(=O)c3ccccc3C2=O)C=C1 | inactive | inactive | inactive | inactive |  |  |  | 
11 | O=C(Nc1ccc2[nH]c(=S)sc2c1)Nc1ccccc1F |  |  |  | inactive | 150% (active) | 68% (active) | 240% (active) | 
12 | Cc1nn(-c2ccccc2)c2nc(C(Cl)(Cl)Cl)[nH]c(=O)c12 |  | inactive | inactive | inactive | 145% (active) |  |  | 
13 | Cc1cc(NS(=O)(=O)c2ccc(NC(=O)C(C)Oc3ccccc3Cl)cc2)no1 (stereo not given) | inactive | inactive | inactive | inactive |  |  |  | 
14 | Cc1ccc(C)c(NC(=S)N/N=C2/CCCCc3ccccc32)c1 |  |  |  | inactive | 140% (active) | 37% (active) | 164% (active) | 
15 | O=C1c2ccccc2NC(c2ccc(Br)s2)N1O (stereo not given) |  |  |  | inactive | 282% (active) | 57% (active) | 252% (active) | 
16 | COc1ccc(Cl)cc1N(C)C(=O)CCNC(=O)Cn1cnc2ccccc2c1=O | inactive |  |  | inactive |  | 22.5% (active) | 157% (active) | 
17 | O=C1CN(C(=O)CSc2nc3cc(Cl)ccc3c(=O)n2Cc2ccccc2)c2ccccc2N1 | inactive |  | inactive | inactive |  | 22.5% (active) |  | 
18 | Cc1sc(NC(=O)c2ccccc2)c(C(c2ccc(Cl)cc2)N2CCN(CCO)CC2)c1C (stereo not given) | inactive | inactive | inactive | inactive |  |  |  | 
19 | Cc1cccc(C(=O)Oc2csc(=S)n2C(=O)c2cccc(C)c2)c1 |  |  |  | inactive | 139% (active) | 27% (active) | 158% (active) | 
20 | COC(=O)C(C)Sc1nc2c(c(=O)n(C)c(=O)n2C)n1Cc1cccc(C)c1 (stereo not given) | inactive | inactive | inactive | inactive |  |  |  | 
21 | O=C(O)CCC(=O)Nc1ccc(S(=O)(=O)c2ccc(NC(=O)CCC(=O)O)cc2)cc1 | inactive | inactive | inactive | inactive |  |  |  | 
22 | Cc1cc([N+](=O)[O-])ccc1-c1ccc(C2Nc3ccccc3C(=O)N2O)o1 (stereo not given) |  |  |  | inactive | 174% (active) | 18.5% (active) | 158% (active) | 
23 | O=C(NC(=S)N(CCc1ccccc1)CCc1ccccc1)c1ccco1 |  |  |  | inactive | 408% (active) | 364% (active) | 560% (active) | 
24 | CC1CCc2c(sc(NS(=O)(=O)c3ccccc3)c2C(=O)OC(C)C)C1 (stereo not given) |  |  |  | inactive | 284% (active) | 156% (active) | 380% (active) | 
25 | COC(=O)c1c(NC(=O)CC2SC(N)=NC2=O)sc2c1CCC(C)C2 (stereo not given) | inactive | inactive | inactive | inactive |  |  |  | 
26 | Cc1ccccc1NC(=S)NC(=O)c1cc(-c2ccccc2)nc2ccccc12 |  |  |  | inactive | 151% (active) | 53% (active) | 158% (active) | 
27 | Cc1cc(/C=C2\C(=N)N3N=C(c4ccco4)SC3=NC2=O)c(C)n1Cc1ccccc1 | inactive |  | inactive | inactive |  | 37% (active) |  | 
28 | CC(=O)c1c(N2CCCC2)[nH]c(-c2ccccc2)nc1=S | inactive | inactive | inactive | inactive |  |  |  | 
29 | COc1cc(C2C(C#N)=C(N)Oc3cc(O)ccc32)cc2c1OCO2 (stereo not given) | inactive | inactive | inactive | inactive |  |  |  | 
30 | CSc1nsc(SCC(=O)Nc2ccccc2)n1 | inactive | inactive | inactive | inactive |  |  |  | 
